In brackets after ≈: the same amount, converted by molar mass. Activity calls are given as the source filed them. No cut-off for these calls is given here.
tested on: Helicobacter pylori; assay: Antimicrobial activity against Helicobacter pylori ATCC 700392; format: functional; settings: not given

| Structure (SMILES) | MBC |
| --- | --- |
| CC1(C)CC[C@]2(C(=O)O)CC[C@]3(C)C(=C2C1)C=C[C@@H]1[C@@]2(C)CC[C@H](OS(=O)(=O)O)C(C)(C)[C@@H]2CC[C@]13C [FATSICARPAIN B] | 128 µg/mL (≈ 239 µM) |
| CC1(C)CC[C@]2(C(=O)O)CC[C@]3(C)C(=C2C1)C=C[C@@H]1[C@@]2(C)CC[C@@H](O)[C@@](C)(C=O)[C@@H]2CC[C@]13C [FATSICARPAIN C] | 64 µg/mL (≈ 137 µM) |

tested on: not listed separately; assay: Cytotoxicity against human HepG2(2.2.15) cells after 3 days by MTS assay; format: functional, cell-based; settings: HepG2 2.2.15, 72 h
Procedure, shortened: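 HepG2 2.2.15 cells exposed for 3 days to 2-fold serial dilutions, 1.25–40 μg/mL. Viability read by MTS assay, in triplicate. Expressed as percentage of untreated control. Fluorouracil as positive control.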

| Structure (SMILES) | IC50 |
| --- | --- |
| CC1(C)CC[C@]2(C(=O)O)CC[C@]3(C)C(=C2C1)C=C[C@@H]1[C@@]2(C)CC[C@H](OS(=O)(=O)O)C(C)(C)[C@@H]2CC[C@]13C [FATSICARPAIN B] | > 50 µM |
| CC1(C)CC[C@]2(C(=O)O)CC[C@]3(C)C(=C2C1)C=C[C@@H]1[C@@]2(C)CC[C@@H](O)[C@@](C)(C=O)[C@@H]2CC[C@]13C [FATSICARPAIN C] | 16.7 µM |

tested on: Hepatitis B virus; assay: Antiviral activity against Hepatitis B virus infected in human HepG2(2.2.15) cells assessed as reduction of HBsAg secretion by enzyme immunoassay; format: functional, organism-based; settings: not given
Procedure, shortened: (§1)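 HepG2 2.2.15 cells grown in modified Eagle's medium with 10% FBS, no antibiotics, 37 °C, 5% CO2. Confluent cultures treated at nontoxic concentrations in medium with 2% FBS, renewed every 3 days. Medium collected at day 6; HBsAg and HBeAg measured by enzyme immunoassay. Values relative to 0.1% DMSO control. IFN-alpha as positive control.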

| Structure (SMILES) | inhibition |
| --- | --- |
| CC1(C)CC[C@]2(C(=O)O)CC[C@]3(C)C(=C2C1)C=C[C@@H]1[C@@]2(C)CC[C@H](OS(=O)(=O)O)C(C)(C)[C@@H]2CC[C@]13C [FATSICARPAIN B] | inactive |
| CC1(C)CC[C@]2(C(=O)O)CC[C@]3(C)C(=C2C1)C=C[C@@H]1[C@@]2(C)CC[C@@H](O)[C@@](C)(C=O)[C@@H]2CC[C@]13C [FATSICARPAIN C] | inactive |

tested on: Hepatitis B virus; assay: Antiviral activity against Hepatitis B virus infected in human HepG2(2.2.15) cells assessed as reduction of HBeAg secretion by enzyme immunoassay; format: functional, organism-based; settings: not given; procedure, shortened: as §1

| Structure (SMILES) | inhibition |
| --- | --- |
| CC1(C)CC[C@]2(C(=O)O)CC[C@]3(C)C(=C2C1)C=C[C@@H]1[C@@]2(C)CC[C@H](OS(=O)(=O)O)C(C)(C)[C@@H]2CC[C@]13C [FATSICARPAIN B] | inactive |
| CC1(C)CC[C@]2(C(=O)O)CC[C@]3(C)C(=C2C1)C=C[C@@H]1[C@@]2(C)CC[C@@H](O)[C@@](C)(C=O)[C@@H]2CC[C@]13C [FATSICARPAIN C] | inactive |

tested on: AGS; assay: Cytotoxicity against human AGS cells; format: functional, cell-based; settings: not given

| Structure (SMILES) | IC50 |
| --- | --- |
| CC1(C)CC[C@]2(C(=O)O)CC[C@]3(C)C(=C2C1)C=C[C@@H]1[C@@]2(C)CC[C@H](OS(=O)(=O)O)C(C)(C)[C@@H]2CC[C@]13C [FATSICARPAIN B] | > 50 µM |
| CC1(C)CC[C@]2(C(=O)O)CC[C@]3(C)C(=C2C1)C=C[C@@H]1[C@@]2(C)CC[C@@H](O)[C@@](C)(C=O)[C@@H]2CC[C@]13C [FATSICARPAIN C] | > 50 µM |

tested on: Bacillus cereus; assay: Antimicrobial activity against Bacillus cereus ATCC 9139 after 24 hrs by broth microdilution method; format: functional; settings: ATCC 9139, 24 h
Procedure, shortened: (§2)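 MIC by broth microdilution per CLSI guidelines. Strains grown on nutrient agar at 37 °C for 24 h. Inoculum prepared in normal saline against a 0.5 McFarland standard, final density 5 × 10^5 cfu/mL. Compounds dissolved in DMSO, then nutrient broth. 2-fold serial dilutions from 128 down to 0.25 μg/mL. Ampicillin column as positive control.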

| MIC | Structure (SMILES) |
| --- | --- |
| 32 µg/mL (≈ 68.3 µM) | CC1(C)CC[C@]2(C(=O)O)CC[C@]3(C)C(=C2C1)C=C[C@@H]1[C@@]2(C)CC[C@@H](O)[C@@](C)(C=O)[C@@H]2CC[C@]13C [FATSICARPAIN C] |

tested on: Enterococcus faecalis; assay: Antimicrobial activity against Enterococcus faecalis ATCC 29212 after 24 hrs by broth microdilution method; format: functional, organism-based; settings: not given; procedure, shortened: as §2

| MIC | Structure (SMILES) |
| --- | --- |
| inactive | CC1(C)CC[C@]2(C(=O)O)CC[C@]3(C)C(=C2C1)C=C[C@@H]1[C@@]2(C)CC[C@H](OS(=O)(=O)O)C(C)(C)[C@@H]2CC[C@]13C [FATSICARPAIN B] |
| inactive | CC1(C)CC[C@]2(C(=O)O)CC[C@]3(C)C(=C2C1)C=C[C@@H]1[C@@]2(C)CC[C@@H](O)[C@@](C)(C=O)[C@@H]2CC[C@]13C [FATSICARPAIN C] |

tested on: Listeria monocytogenes; assay: Antimicrobial activity against Listeria monocytogenes ATCC 7644 after 24 hrs by broth microdilution method; format: functional, organism-based; settings: not given; procedure, shortened: as §2

| MIC | Structure (SMILES) |
| --- | --- |
| inactive | CC1(C)CC[C@]2(C(=O)O)CC[C@]3(C)C(=C2C1)C=C[C@@H]1[C@@]2(C)CC[C@H](OS(=O)(=O)O)C(C)(C)[C@@H]2CC[C@]13C [FATSICARPAIN B] |
| inactive | CC1(C)CC[C@]2(C(=O)O)CC[C@]3(C)C(=C2C1)C=C[C@@H]1[C@@]2(C)CC[C@@H](O)[C@@](C)(C=O)[C@@H]2CC[C@]13C [FATSICARPAIN C] |

tested on: Pseudomonas aeruginosa; assay: Antimicrobial activity against Pseudomonas aeruginosa ATCC 27853 after 24 hrs by broth microdilution method; format: functional, organism-based; settings: not given; procedure, shortened: as §2

| MIC | Structure (SMILES) |
| --- | --- |
| inactive | CC1(C)CC[C@]2(C(=O)O)CC[C@]3(C)C(=C2C1)C=C[C@@H]1[C@@]2(C)CC[C@H](OS(=O)(=O)O)C(C)(C)[C@@H]2CC[C@]13C [FATSICARPAIN B] |
| inactive | CC1(C)CC[C@]2(C(=O)O)CC[C@]3(C)C(=C2C1)C=C[C@@H]1[C@@]2(C)CC[C@@H](O)[C@@](C)(C=O)[C@@H]2CC[C@]13C [FATSICARPAIN C] |

tested on: Salmonella enterica subsp. enterica; assay: Antimicrobial activity against Salmonella enterica ATCC 13311 after 24 hrs by broth microdilution method; format: functional, organism-based; settings: not given; procedure, shortened: as §2

| MIC | Structure (SMILES) |
| --- | --- |
| inactive | CC1(C)CC[C@]2(C(=O)O)CC[C@]3(C)C(=C2C1)C=C[C@@H]1[C@@]2(C)CC[C@H](OS(=O)(=O)O)C(C)(C)[C@@H]2CC[C@]13C [FATSICARPAIN B] |
| inactive | CC1(C)CC[C@]2(C(=O)O)CC[C@]3(C)C(=C2C1)C=C[C@@H]1[C@@]2(C)CC[C@@H](O)[C@@](C)(C=O)[C@@H]2CC[C@]13C [FATSICARPAIN C] |

tested on: Staphylococcus aureus; assay: Antimicrobial activity against Staphylococcus aureus ATCC 29213 after 24 hrs by broth microdilution method; format: functional; settings: ATCC 29213, 24 h; procedure, shortened: as §2

| MIC | Structure (SMILES) |
| --- | --- |
| 64 µg/mL (≈ 137 µM) | CC1(C)CC[C@]2(C(=O)O)CC[C@]3(C)C(=C2C1)C=C[C@@H]1[C@@]2(C)CC[C@@H](O)[C@@](C)(C=O)[C@@H]2CC[C@]13C [FATSICARPAIN C] |

tested on: Escherichia coli; assay: Antimicrobial activity against Escherichia coli ATCC 35150 after 24 hrs by broth microdilution method; settings: not given

| MIC | Structure (SMILES) |
| --- | --- |
| inactive | CC1(C)CC[C@]2(C(=O)O)CC[C@]3(C)C(=C2C1)C=C[C@@H]1[C@@]2(C)CC[C@H](OS(=O)(=O)O)C(C)(C)[C@@H]2CC[C@]13C [FATSICARPAIN B] |
| inactive | CC1(C)CC[C@]2(C(=O)O)CC[C@]3(C)C(=C2C1)C=C[C@@H]1[C@@]2(C)CC[C@@H](O)[C@@](C)(C=O)[C@@H]2CC[C@]13C [FATSICARPAIN C] |
